These results are taken from article PMC2802674 (Carcinogenesis, 2009).

In one series the test system is hepatic DNA. Conditions: rats given 0.5 mmol/kg, 24 h, HPLC/MS/MS; cited from earlier work.
In another series the test system is ct-DNA. In words: Effect of Phase II conjugation activity on DNA adduct formation in vitro. Type of series: biochemical. Conditions: human liver S9, 1 μM [14C]amine, 6 h at 37°C, NAT cofactors.
Series [1] has as its system bladder cancer. Conditions: population-based study, Los Angeles county; cited from earlier work.
In series [2] the test system is human lymphoblastoid TK6 cells. Conditions: cited from earlier work; for viability: TK6 cells exposed to millimolar concentrations; for cell death: TK6 cells.
The next series has as its system tissue DNA. As to conditions: C57/BL6 mice, dose ∼1 μmol/kg, accelerator mass spectrometry; cited from earlier work.
Another series has as its system Calf thymus DNA. In words: Formation of DNA adducts by [14C]alkylanilines in vitro with human hepatic S9. Type of series: biochemical. As to conditions: human S9, 25–1000 nM alkylaniline (Figure 3). The method, boiled down:
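Calf thymus DNA (1 mg/ml) was incubated with human hepatic S9 (2 mg/ml) in 50 mM Tris pH 7.4 with NADPH regeneration (1.3 mM NADP+, 3.3 mM glucose-6-phosphate, 3.3 mM MgCl2, 0.1 U G6P dehydrogenase) and [14C]alkylaniline at 25, 100 or 1000 nM. Purified DNA-bound radiolabel was measured by accelerator mass spectrometry, as adducts per 10^8 nucleotides (±SD; N = 4).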

Series [3] has as its system S9 from human, rat, dog and mouse liver. As to conditions: cited from earlier work.
In series [4] the test system is CHO cells that are NER deficient (or proficient) and express mouse P4501A2 plus human aryl sulfotransferase or NAT genes. Type of series: cell-based, Chinese hamster. Conditions: two cell lines both deficient in NER, one expressing CYP1A2 and NAT2, 100 μM –1 mM. The method, boiled down:
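These are engineered CHO lines, heterozygous at aprt. UV5 (NER-deficient, XPD/ERCC2 defect) transfected with mouse CYP1A2, then human NAT2 or aryl sulfotransferase; NER-proficient counterparts were included. Parent alkylanilines were dosed at 50 μM–1 mM, and N-hydroxy or aminophenol metabolites at 5–500 μM. Mutant fraction was determined by 8-azaadenine selection.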

Series [5] shares this test system. Type of series: cell-based, Chinese hamster. Conditions: for contribution of aryl sulfotransferase relative to NAT2: NER-deficient cells expressing CYP1A2 and either phase II enzyme; for potency in inducing both responses (cytotoxicity and mutagenicity), influence of NER status: cell lines expressing CYP1A2 and NAT2; for cytotoxicity: two cell lines both deficient in NER, one expressing CYP1A2 and NAT2, 100 μM –1 mM. A digest of the protocol:
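CHO lines derived from AA8 via UV5 (NER-deficient through an induced XPD/ERCC2 defect). UV5P3 carries mouse CYP1A2 cDNA and was further transfected with human aryl sulfotransferase (HAST1) or NAT2; NER-proficient counterparts were also used. Exposure to parent alkylanilines at 50 μM–1 mM, or to N-hydroxy or aminophenol metabolites at 5–500 μM. Viability was scored by trypan blue exclusion 24 h after treatment.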

The test system of series [6] is AA8 CHO cells (NER proficient) and UV5 cells (NER deficient). In words: aprt mutant fraction in AA8 and UV5 CHO cells, 8-azaadenine selection. Type of series: cell-based, Chinese hamster. Conditions: absence of human liver S9, 100 μM–1 mM. The method, boiled down: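 AA8 (NER-proficient) and UV5 (NER-deficient, XPD/ERCC2 defect) CHO cells, neither expressing significant phase I or phase II enzymes, were exposed without human liver S9. Doses were parent alkylanilines at 50 μM–1 mM, or N-hydroxy and aminophenol metabolites at 5–500 μM. Mutant fraction at the heterozygous aprt locus was determined by 8-azaadenine selection.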

The test system is the same in series [7]. In kind it is cell-based, Chinese hamster. As to conditions: for cytotoxicity: AA8 and UV5 cells, absence of human liver S9, 100 μM–1 mM; for influence of NER status on cytotoxicity: UV5 (NER deficient) versus AA8 (NER proficient), absence of human liver S9. A digest of the protocol: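 AA8 (NER-proficient) and UV5 (NER-deficient; induced XPD/ERCC2 defect) CHO lines, neither expressing significant phase I or II enzymes, exposed to parent alkylanilines at 50 μM–1 mM without human liver S9. Viability was scored by trypan blue exclusion 24 h after treatment.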

In series [8] the test system is HPRT gene of human lymphoblastoid TK6 cells. As to conditions: cited from earlier work.
Series [9] concerns 12-O-tetradecanoyl phorbol 13-acetate responsive element and nuclear factor-kappaB-binding activity. Conditions: in an ROS-dependent fashion; cited from earlier work.
The test system of another series is male and female rats. Conditions: dose-dependent; cited from earlier work.
The subject of another series is bone marrow of male mice. As to conditions: oral doses of up to 375 mg/kg/day; cited from earlier work.
In the next series the test system is humans. Conditions: ref International Agency for Cancer; cited from earlier work.
The test system of series [10] is mouse L5178Y lymphoma cells. Conditions: with and without exogenous metabolic activation; cited from earlier work.
The subject of series [11] is Chinese hamster ovary (CHO) cells. Conditions: with and without exogenous metabolic activation; cited from earlier work.
The test system of another series is rat liver microsomes. Conditions: unpublished results; cited from earlier work.
A further series concerns rat hepatocytes. Conditions: cited from earlier work.
The test system of a further series is Drosophila melanogaster. As to conditions: feeding or injecting; cited from earlier work.
The next series relates to Escherichia coli. Conditions: cited from earlier work.
The next series deals with E.coli K12. Conditions: host-mediated assay after feeding to mice; cited from earlier work.
A further series concerns Salmonella typhimurium. Conditions: multiple bacterial strains, presence or absence of exogenous activating systems; cited from earlier work.
For the next series, the system named is human liver microsomes. Conditions: unpublished results; cited from earlier work.
The subject of series [12] is recombinant human P450s (1A1, 1A2, 1B1, 2A6 and 2E1). Conditions: five recombinant human P450s tested; unpublished results; cited from earlier work.
For series [13], the system named is bladder cancer. Conditions: occupationally exposed workers; cited from earlier work.
A further series concerns rats. As to conditions: oral administration, hydrochloride salt, ref International Agency for Cancer; cited from earlier work.
The conditions of series [14]: rats, urine; cited from earlier work.
For a further series, the system named is mice. As to conditions: oral administration, hydrochloride salt, ref International Agency for Cancer; cited from earlier work.
The test system of another series is Nrf2. As to conditions: in vivo in mice; cited from earlier work.

As to `Cc1ccc(N)c(C)c1` [2,4-dimethylaniline], in the series on hepatic DNA, the “hepatic DNA adducts” value is reported as < 3.2 adducts per 10^8 normal bases.

Regarding `CCc1cccc(N)c1` [3-EA, 3-ethylaniline], the “decrease of DNA adduct level by promotion of NAT activity” value in the series on ct-DNA was determined as 28%. For the same compound, in the series on bladder cancer [1], the “association with bladder cancer risk” value is listed as “independently associated with risk for development of bladder cancer”. For the same compound, the viability entry in series [2] is reported as “did not cause reduced viability”. For the same compound, the “labeling of tissue DNA” value in the series with tissue DNA is “detectable labeling of DNA”. Besides, the “DNA binding of 3-EA compared with the other two alkylanilines” value in the series with Calf thymus DNA is “nearly identical to ∼6-fold less”. The “N-hydroxylation rate compared with 3,5-DMA or 2,6-DMA” value in series [3] was “several times greater”.

On to `Cc1cc(C)cc(N)c1` [3,5-DMA, 3,5-dimethylaniline], for which the “enhancement of DNA adduct formation by promotion of NAT activity” value in the series on ct-DNA came to 53%. Moreover, in the series on bladder cancer [1], the “association with bladder cancer risk” value is listed as “independently associated with risk for development of bladder cancer”. Further, the mutagenicity result in series [4] is recorded as “mutagenic only in cells expressing the metabolizing enzymes”. In addition, in [5], the “contribution of aryl sulfotransferase relative to NAT2” value is “more effective in potentiating cytotoxicity but not mutagenicity”; the “potency in inducing both responses (cytotoxicity and mutagenicity), influence of NER status” value was “greatly enhanced in the NER-deficient cells”; the cytotoxicity entry is “cytotoxic”. In series [6], the mutagenicity entry was “not mutagenic”. Besides, in series [2], the cell death result is given as “induced cell death”. For the same compound, in series [7], the cytotoxicity entry was “cytotoxic” and the “influence of NER status on cytotoxicity” value was “enhanced by NER deficiency”. Moreover, the “labeling of tissue DNA” value in the series on tissue DNA was “detectable labeling of DNA”.

Regarding `Cc1cc(C)cc(NO)c1` [N-hydroxy-3,5-DMA], the HPRT mutagenicity result in [8] is recorded as “mutagenic”.

For the compound `N[C@@H](CCC(=O)N[C@@H](CSc1cc(O)c(SC[C@H](NC(=O)CC[C@H](N)C(=O)O)C(=O)NCC(=O)O)c(SC[C@H](NC(=O)CC[C@H](N)C(=O)O)C(=O)NCC(=O)O)c1O)C(=O)NCC(=O)O)C(=O)O` [TGHQ, 2,3,5-tris-(glutathion-S-yl)hydroquinone], the “effect on TRE and NF-kappaB-binding activity” value in [9] is “modulates”.

As for `CCc1cccc(NO)c1` [N-hydoxy-3-EA], the viability entry in series [2] is listed as “did not cause reduced viability”.

As for `Cc1cccc(C)c1N` [2,6-DMA, 2,6-dimethylaniline], the “decrease of DNA adduct level by promotion of NAT activity” value in the series with ct-DNA came to 78%. Also, the tumour induction result in the series on male and female rats is “inducing carcinomas and papillary adenomas of the nasal cavity”. Further, the micronuclei entry with bone marrow of male mice is “No increase of micronuclei”. Besides, the carcinogenicity category result with humans is listed as “Group 2B”. Also, the mutation induction entry in [10] was “induced mutations”. For the same compound, in the series with bladder cancer [1], the “association with bladder cancer risk” value is reported as “independently associated with risk for development of bladder cancer”. The results for the mutagenicity result (in series [4]; in series [6]; with Salmonella typhimurium) were “mutagenic only in cells expressing the metabolizing enzymes”, “not mutagenic” and “neither mutagenic”, respectively. Besides, the “contribution of aryl sulfotransferase relative to NAT2” value in [5] was “more effective in potentiating cytotoxicity but not mutagenicity”. Besides, the “potency in inducing both responses (cytotoxicity and mutagenicity), influence of NER status” value in [5] was “greatly enhanced in the NER-deficient cells”. Besides, the cytotoxicity entry in series [5] and in [7] was “cytotoxic” in each case. Moreover, in series [11], the genotoxic effects induced result was “sister chromatid exchange and chromosomal aberrations”. The “conversion to the corresponding hydroxylamine” value in the series with rat liver microsomes is “undetectable activity”; with human liver microsomes it was “readily apparent”. In the series with rat hepatocytes, the “unscheduled DNA synthesis” value is on record as “did not induce unscheduled DNA synthesis”. Besides, the “sex-linked recessive lethal effect” value in the series on Drosophila melanogaster was “nor was feeding or injecting it effective”. Further, in the series on Escherichia coli, the “activity in DNA damage and repair assay” value was “nor was it active”. In addition, in the series on hepatic DNA, the “hepatic DNA adducts” value is < 3.2 adducts per 10^8 normal bases. The cell death entry in series [2] is on record as “induced cell death”. Further, the genotoxic effect entry in the series with E.coli K12 is reported as “No genotoxic effect”. In addition, the “influence of NER status on cytotoxicity” value in [7] is given as “enhanced by NER deficiency”. The “labeling of tissue DNA” value with tissue DNA is on record as “detectable labeling of DNA”. In addition, the N-hydroxylation activity entry in [12] was “only 2A6 exhibited N-hydroxylation activity”.

As to `Cc1ccccc1N` [o-toluidine], the human carcinogenicity finding entry in the series on bladder cancer [13] is on record as “is indeed a human bladder carcinogen”. Moreover, the carcinogenicity category entry with humans is listed as “Group 1”. Also, the tumour induction result with rats is “increased the incidence of tumours in multiple organs”; in the series on mice, “increased incidence of haemangiomas and haemangiosarcomas and hepatocellular carcinomas or adenomas”. In series [14], the “production of an N-hydroxylamine in vivo” value is listed as “urinary excretion of N-hydroxy-o-toluidine”.

In the case of `CC(=O)Nc1ccc(O)cc1` [acetaminophen], in the series on Nrf2, the Nrf2 nuclear translocation result is reported as “can initiate nuclear translocation of Nrf2”.

As for `Nc1ccc(-c2ccccc2)cc1` [4-aminobiphenyl, reference compound], the “hepatic DNA adducts” value in the series on hepatic DNA is given as ~500 adducts per 10^8 normal bases.
